Experiment [1] concerns primary pig RPE cells. The experiment can be described thus: Cell viability. The format is cell-based. In outline: (§1)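 Primary pig RPE cultures plated at 2 × 10⁴ cells/well (96-well) and grown to confluence (72 h), then exposed to H₂O₂ with TNF-α (10 ng/mL) and test peptide for the indicated time. Live cells were measured as intracellular ATP luminescence (CellTiter-Glo) and dead cells as dead-cell protease luminescence (CytoTox-Glo), with lysis reagent added for total-cell signal. Relative cell numbers are from duplicate wells.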

The subject of experiment [2] is LTB4 (5-LOX activity) in primary pig RPE cells. The experiment can be described thus: Leukotriene B4 ELISA, primary pig RPE medium. In kind it is cell-based. Particulars: 125 μM or 250 μM H2O2/TNF-α. The procedure, abridged:
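Primary pig RPE cultures received H₂O₂ with TNF-α and test peptide. Medium was collected per well, spun briefly at low speed, and 50 μL was assayed by competitive LTB₄ enzyme immunoassay. Concentration came from an LTB₄ standard curve and was normalized to cell number per well. Duplicate wells per condition, each well measured in triplicate; experiment run twice.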

The test system of experiment [3] is ARPE-19 cells. Nature of the experiment: Cell viability. The format is cell-based, human. In outline:
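ARPE-19 cells (passages 27–40; DMEM/F-12, 10% FBS, 37°C, 5% CO₂) were plated at 2 × 10⁴ cells/well and grown to confluence (72 h). After 8 h starvation in 0.5% serum, cells received increasing H₂O₂ plus TNF-α (10 ng/mL), with or without test peptide, for 16 h. Relative live-cell numbers came from intracellular ATP luminescence; each point is the mean of duplicate wells.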

Experiment [4] has as its system LTB4 (5-LOX activity) in ARPE-19 cells. Nature of the experiment: Leukotriene B4 ELISA, ARPE-19 medium. The format is cell-based, human.
Experiment [5] concerns ARPE-19 cells. Nature of the experiment: Cell death. The format is cell-based, human. In outline:
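ARPE-19 cells (passages 27–40) grown in DMEM/F-12 with 10% FBS at 37°C, 5% CO₂, plated at 2 × 10⁴ cells/well (96-well) and cultured to confluency (72 h). Serum-starved 8 h in 0.5% serum, then exposed 16 h to H₂O₂ (600 μM for scrambled-control comparison) plus TNF-α (10 ng/mL) with test peptides. Dead-cell protease activity read by CytoTox-Glo; duplicate wells ± SD.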

Another experiment deals with PEDF. The note with it: peptides from Leu159-Met325 of PEDF-R; cited from earlier work.
The next experiment has as its system human recombinant 5-LOX. The experiment can be described thus: Peptide-affinity chromatography, human recombinant 5-LOX. The format is binding. The note with it: 0.1 M sodium phosphate, 0.1% NP-40, Western blot. The procedure, abridged: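 Human recombinant 5-LOX (300 ng) was incubated with P1-peptide agarose (0.4 nmol) in 0.1 M sodium phosphate and 0.1% NP-40 containing 25–250 mM NaCl, with gentle rotation at 4°C (1.5 h per general method). Agarose without peptide at 50 mM NaCl served as control resin. After extensive washes, bound protein was eluted in SDS-PAGE sample buffer and detected by anti-5-LOX Western blot (1:10,000) with chemiluminescence on film.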

The test system of experiment [6] is primary pig RPE cells. The experiment can be described thus: Cell death. The format is cell-based. The note with it: for Cell death under oxidative stress: pig RPE. The procedure, abridged:
as §1

The test system of experiment [7] is ARPE-19 cells. Nature of the experiment: Pyknotic nuclei counting. In kind it is cell-based, human. The note with it: 600 μM H2O2, 16 hours, Hoechst stain. In outline: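 ARPE-19 cells were serum-starved, then treated with 600 μM H₂O₂ and test peptide together for 16 h. Cells were fixed in methanol (15 min, RT) and stained with 5 μM Hoechst in PBS (15 min, RT). Five random fields per well were imaged, and pyknotic nuclei were counted as a percentage of total cells.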

“Also recorded” adds a separate entry of the source.

The values below come from article PMC5033602 (Investigative Ophthalmology & Visual Science, 2016).

For “P1: L4-derived peptide containing residues Thr^210-Leu^249 of human PEDF-R (TSIQFNLRNLYRLSKALFPPEPLVLREMCKQGYRDGLRFL; UniProt Q96AD5 210-249, looked up, fragment)”, the “Cell viability under oxidative stress” value was “increased pig RPE cell viability” in the experiment on primary pig RPE cells [1] (125 μM H2O2) and “promoted cell viability; also recorded: increased the ARPE-19 cell viability” in the experiment on ARPE-19 cells [3] (H2O2/TNF-α, ATP live cell biomarker, duplicate wells). Also, in the experiment with primary pig RPE cells [1] (250 μM H2O2), the “Cell numbers (viability) under oxidative stress” value is recorded as “did not increase the cell numbers”. For the same substance, the “LTB4 level under oxidative stress” value in experiment [2] is listed as “decreased LTB4 levels in primary pig RPE cells treated at 125 μM or 250 μM H2O2/TNF-α in a concentration-dependent fashion”; in experiment [4] (600 μM H2O2/TNF-α, 20 nM P1) it was “decreased LTB4 to basal levels”; in experiment [4] (750 μM H2O2/TNF-α) it was “only partially diminished LTB4”. The “Protective effect against H2O2” value in the experiment with ARPE-19 cells [3] (600 μM H2O2 plus TNF-α (10 ng/mL), preliminary, data not shown) is recorded as “had protective effects against 600 μM H2O2”. The “Number of dead cells under oxidative stress” value in the experiment on ARPE-19 cells [5] (H2O2 (600 μM for SCR comparison), dead cell protease activity) is “decreased cell death of RPE cells undergoing oxidative stress; also recorded: decreased the number of dead cells under oxidative stress in a concentration-dependent fashion”. The “Protection from oxidative stress-induced cell death (summary)” value was “protected ARPE-19 and pig primary RPE cells from oxidative stress–induced cell death in a specific and concentration-dependent fashion” in the experiment on ARPE-19 cells [5] (H2O2/TNF-α); “protected ARPE-19 and pig primary RPE cells from oxidative stress–induced cell death in a specific and concentration-dependent fashion” with primary pig RPE cells [6] (pig primary RPE, H2O2/TNF-α). In addition, the PEDF-binding affinity result in the experiment on PEDF is on record as “retain the PEDF-binding affinity of PEDF-R”. The “Binding of 5-LOX to P1 at 250 mM NaCl” value with human recombinant 5-LOX (250 mM NaCl) was “completely abolished”. Moreover, in the experiment on human recombinant 5-LOX (25-250 mM NaCl), the “Binding of 5-LOX to P1 with increasing ionic strength” value was “with increasing ionic strength the binding decreased”. Also, the “Cell death under oxidative stress” value is on record as “decreased death at 125 μM H2O2” in the experiment on primary pig RPE cells [6] (125 μM H2O2) and “decreased cell death at 250 μM H2O2” in the experiment on primary pig RPE cells [6] (250 μM H2O2). Moreover, the Pyknotic nuclei level entry in the experiment with ARPE-19 cells [7] was “resulted in a decrease of pyknotic nuclei level”.
